# Assays:
# [1] = tested on: HeLa; experiment: Antiproliferative activity against human HeLa cells assessed as cell growth inhibition at 100 uM by MTT assay relative to control; type: functional; details: read-out: GI
# Outline: (§1)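 Five human lines (MCF-7, HeLa, A549, PC-3, Panc-1) exposed to a single 100 μM concentration. Viability read by MTT. Results expressed as […] versus untreated control cells.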
# [2] = tested on: HeLa; experiment: Antiproliferative activity against human HeLa cells assessed as cell growth inhibition by MTT assay; type: functional, cell-based
# Outline: (§2)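 MTT antiproliferation readout. […] Mean ± SD from three independent experiments.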
# [3] = tested on: PC-3; experiment: Antiproliferative activity against human PC-3 cells assessed as cell growth inhibition at 100 uM by MTT assay relative to control; type: functional; details: read-out: GI; outline: as §1
# [4] = tested on: MCF7; experiment: Antiproliferative activity against human MCF7 cells assessed as cell growth inhibition at 100 uM by MTT assay relative to control; type: functional; details: read-out: GI; outline: as §1
# [5] = tested on: PANC-1; experiment: Antiproliferative activity against human PANC-1 cells assessed as cell growth inhibition at 100 uM by MTT assay relative to control; type: functional; details: read-out: GI; outline: as §1
# [6] = tested on: K562; experiment: Antiproliferative activity against human K562 cells assessed as cell growth inhibition by MTT assay; type: functional, cell-based
# [7] = tested on: A549; experiment: Antiproliferative activity against human A549 cells assessed as cell growth inhibition at 100 uM by MTT assay relative to control; type: functional; details: read-out: GI; outline: as §1
# [8] = tested on: MCF7; experiment: Antiproliferative activity against human MCF7 cells assessed as cell growth inhibition by MTT assay; type: functional, cell-based; outline: as §2
# [9] = target: Tubulin; experiment: Inhibition of tubulin (unknown origin) polymerization measured every 1 min over 20 mins by fluorescence assay; type: protein-complex assay, Homo sapiens
# Outline: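 Tubulin polymerization at 37 °C in reaction buffer, followed at 340 nm each minute over 20 min; 1% DMSO control. IC50 given as mean of three independent experiments done in quadruplicate.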
# [10] = target: Tubulin (Homo sapiens) (UniProt P68371+Q9H4B7+P0DPH7+P68366+Q13509+Q71U36+P04350+Q3ZCM7+P07437+P68363+Q9BQE3+Q6PEY2+Q13885+Q9BVA1+Q9BUF5); experiment: Inhibition of tubulin (unknown origin) polymerization at 10 uM measured every 1 min over 20 mins by fluorescence assay relative to control; type: protein-complex assay
# Outline: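 Tubulin in reaction buffer incubated at 37 °C with test agent at final 10 μM; control 1% DMSO. Polymerization followed at 340 nm, read every minute over 20 min. Run three times.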
# [11] = tested on: PANC-1; experiment: Antiproliferative activity against human PANC-1 cells assessed as cell growth inhibition by MTT assay; type: functional, cell-based; outline: as §2
smiles,measurement,setting,value
COc1ccc(C(=O)Cn2nc(-c3cc(OC)c(OC)c(OC)c3)nc2N)cc1,inhibition of growth at 100 µM,[1],76%
same,IC50,[2],52.2 µM
same,inhibition of growth at 100 µM,[3],31%
same,inhibition of growth at 100 µM,[4],73%
same,inhibition of growth at 100 µM,[5],57%
same,IC50,[6],66 µM
same,inhibition of growth at 100 µM,[7],21%
same,IC50,[8],40.6 µM
same,IC50,[9],9.4 µM
same,inhibition,[10],52%
same,IC50,[11],59.8 µM

# — ChEMBL document CHEMBL4732238, “Synthesis, biological evaluation, and structure-activity relationships of new tubulin polymerization inhibitors based on 5-amino-1,2,4-triazole scaffold” (Bioorg Med Chem Lett, 2021)
